Assay results as given in ChEMBL document CHEMBL3272012, “5-(Tetradecyloxy)-2-furancarboxylic acid and related hypolipidemic fatty acid-like alkyloxyarylcarboxylic acids” (J Med Chem, 1977).

Key:
Rattus norvegicus [1] = assay: Hypolipidemic activity in Wistar rat assessed as reduction in plasma triglyceride level at 423 umol/kg/day administered through diet for 4 days; type: functional; conditions: 96 h
Rattus norvegicus [2] = assay: Increase in liver weight in Wistar rat at 423 umol/kg/day administered through diet for 4 days; type: ADME, organism-based; conditions: in vivo, po, 96 h
Rattus norvegicus [3] = assay: Hypolipidemic activity in Wistar rat assessed as reduction in plasma cholesterol level at 423 umol/kg/day administered through diet for 4 days; type: functional; conditions: 96 h
Summary of the method: (§1)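 Young male Wistar rats, 170-190 g initial weight, groups of six, given compound mixed thoroughly into Purina Lab Chow ad libitum for 4 or 10 days as stated. Daily dose calculated from food consumption and body weight. Bled by cardiac puncture at end of treatment; plasma cholesterol measured by automated procedure. Expressed as percent reduction versus simultaneous untreated control group; Student's t test.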

Rattus norvegicus [4] = assay: Hypolipidemic activity in Wistar rat assessed as reduction in plasma triglyceride level at 312 umol/kg/day administered through diet for 10 days; type: functional; conditions: 240 h
Summary of the method: (§2)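 Young male Wistar rats, 170-190 g initial weight, six per group, fed drug mixed thoroughly into Purina Lab Chow ad libitum for the stated days; daily dose calculated from food consumption and body weight. Bled by cardiac puncture at end; plasma cholesterol and triglycerides by automated procedures, expressed as percent reduction versus simultaneous untreated controls; Student's t test.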

Rattus norvegicus [5] = assay: Hypolipidemic activity in Wistar rat assessed as reduction in plasma cholesterol level at 312 umol/kg/day administered through diet for 10 days; type: functional; conditions: 240 h
Summary of the method: (§3)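 Young male Wistar rats, 170-190 g at start, in groups of six, given compound mixed into Purina Lab Chow ad libitum for 4 or 10 days as stated. Daily dose was calculated from food consumption and body weight. Plasma was taken by cardiac puncture at the end and cholesterol measured by automated procedure. Results are % reduction versus a concurrent untreated control group, with Student's t test.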

Rattus norvegicus [6] = assay: Increase in cholesterol level in Wistar rat liver at 312 umol/kg/day administered through diet for 10 days; type: ADME, organism-based; conditions: in vivo, po, 240 h
Rattus norvegicus [7] = assay: Increase in liver weight in Wistar rat at 312 umol/kg/day administered through diet for 10 days; type: ADME, organism-based; conditions: in vivo, po, 240 h
Rattus norvegicus [8] = assay: Hypolipidemic activity in Wistar rat assessed as reduction in plasma triglyceride level at 463 umol/kg/day administered through diet for 4 days; type: functional; conditions: 96 h
Rattus norvegicus [9] = assay: Hypolipidemic activity in Wistar rat assessed as reduction in plasma cholesterol level at 463 umol/kg/day administered through diet for 4 days; type: functional; conditions: 96 h; summary of the method: as §1
Rattus norvegicus [10] = assay: Increase in liver weight in Wistar rat at 463 umol/kg/day administered through diet for 4 days; type: ADME, organism-based; conditions: in vivo, po, 96 h
Rattus norvegicus [11] = assay: Hypolipidemic activity in Wistar rat assessed as reduction in plasma triglyceride level at 406 umol/kg/day administered through diet for 10 days; type: functional; conditions: 240 h
Rattus norvegicus [12] = assay: Increase in cholesterol level in Wistar rat liver at 406 umol/kg/day administered through diet for 10 days; type: ADME, organism-based; conditions: in vivo, po, 240 h
Rattus norvegicus [13] = assay: Increase in cholesterol level in Wistar rat liver at 400 umol/kg/day administered through diet for 4 days; type: ADME, organism-based; conditions: in vivo, po, 96 h
Rattus norvegicus [14] = assay: Hypolipidemic activity in Wistar rat assessed as reduction in plasma triglyceride level at 400 umol/kg/day administered through diet for 4 days; type: functional; conditions: 96 h
Rattus norvegicus [15] = assay: Hypolipidemic activity in Wistar rat assessed as reduction in plasma cholesterol level at 406 umol/kg/day administered through diet for 10 days; type: functional; conditions: 240 h; summary of the method: as §3
Rattus norvegicus [16] = assay: Increase in liver weight in Wistar rat at 400 umol/kg/day administered through diet for 4 days; type: ADME, organism-based; conditions: in vivo, po, 96 h
Rattus norvegicus [17] = assay: Hypolipidemic activity in Wistar rat assessed as reduction in plasma cholesterol level at 400 umol/kg/day administered through diet for 4 days; type: functional; conditions: 96 h; summary of the method: as §3
Rattus norvegicus [18] = assay: Increase in liver weight in Wistar rat at 406 umol/kg/day administered through diet for 10 days; type: ADME, organism-based; conditions: in vivo, po, 240 h
Rattus norvegicus [19] = assay: Increase in liver weight in Wistar rat at 404 umol/kg/day administered through diet for 4 days; type: ADME, organism-based; conditions: in vivo, po, 96 h
Rattus norvegicus [20] = assay: Increase in liver weight in Wistar rat at 428 umol/kg/day administered through diet for 4 days; type: ADME, organism-based; conditions: in vivo, po, 96 h
Rattus norvegicus [21] = assay: Hypolipidemic activity in Wistar rat assessed as reduction in plasma cholesterol level at 291 umol/kg/day administered through diet for 4 days; type: functional; conditions: 96 h; summary of the method: as §3
Rattus norvegicus [22] = assay: Increase in liver weight in Wistar rat at 291 umol/kg/day administered through diet for 4 days; type: ADME, organism-based; conditions: in vivo, po, 96 h
Rattus norvegicus [23] = assay: Hypolipidemic activity in Wistar rat assessed as reduction in plasma triglyceride level at 291 umol/kg/day administered through diet for 4 days; type: functional; conditions: 96 h; summary of the method: as §2

Q: `CCCCCCCCCCCCCCOc1ccc(C(=O)OC)cc1C(=O)OC` was tested. Which inhibition in vivo at 423 µmol/kg (Rattus norvegicus [1]) did it give?
A: 10%

Q: And the Activity (Rattus norvegicus [2])?
A: 0%

Q: What about the inhibition in vivo at 423 µmol/kg (Rattus norvegicus [3]) of the same compound?
A: 7%

Q: What does the source list for `CCCCCCCCCCCCCCOc1ccc(C(=O)CC(=O)OCCNC(C)=O)cc1`?
A: inhibition in vivo at 312 µmol/kg (Rattus norvegicus [4]): 60%; inhibition in vivo at 312 µmol/kg (Rattus norvegicus [5]): 35%; Activity (Rattus norvegicus [6]): 8%; Activity (Rattus norvegicus [7]): 15%

Q: With `CCCCCCCCCCCCCCSc1ccc(C(=O)O)s1` as the compound, how does the inhibition in vivo at 463 µmol/kg (Rattus norvegicus [8]) read?
A: 61%

Q: What about the inhibition in vivo at 463 µmol/kg (Rattus norvegicus [9]) of the same compound?
A: 15%

Q: And the Activity (Rattus norvegicus [10])?
A: 4%

Q: For `CCCCCCCCCCCCOc1ccc(C(=O)CC(=O)OC)cc1`, which inhibition in vivo at 406 µmol/kg (Rattus norvegicus [11]) is on record?
A: 71%

Q: What about the Activity (Rattus norvegicus [12]) of the same compound?
A: 24%

Q: What about the Activity (Rattus norvegicus [13]) of the same compound?
A: 32%

Q: What about the inhibition in vivo at 400 µmol/kg (Rattus norvegicus [14]) of the same compound?
A: 84%

Q: What about the inhibition in vivo at 406 µmol/kg (Rattus norvegicus [15]) of the same compound?
A: 27%

Q: What about the Activity (Rattus norvegicus [16]) of the same compound?
A: 22%

Q: And the inhibition in vivo at 400 µmol/kg (Rattus norvegicus [17])?
A: 35%

Q: What about the Activity (Rattus norvegicus [18]) of the same compound?
A: 34%

Q: Which Activity (Rattus norvegicus [19]) does the source give for `CCCCCCCCCCCCCCCCSc1ccc(C(=O)O)cc1` here?
A: 6%

Q: `CCCCCCCCCCCCCCSc1ccc(C(=O)O)cc1` was tested. Which Activity (Rattus norvegicus [20]) did it give?
A: 6%

Q: How did the inhibition in vivo at 291 µmol/kg (Rattus norvegicus [21]) turn out when `CCCCCCCCCCCCCCOc1ccc(C(=O)O)c(OCCCCCCCCCCCCCC)c1` was run?
A: 0%

Q: And the Activity (Rattus norvegicus [22])?
A: 7%

Q: And the inhibition in vivo at 291 µmol/kg (Rattus norvegicus [23])?
A: 0%
